Reference: ChEMBL document CHEMBL4261571, “Development of highly active anti-Pneumocystis bisbenzamidines: insight into the influence of selected substituents on the in vitro activity” (Medchemcomm, 2017)
The source made the active and inactive calls. No cut-off for these calls is given here.

Columns and labels:
Pneumocystis carinii [1] = test: Antipneumocystis activity against Pneumocystis carinii after 24 to 72 hrs by ATP-based luciferin-luciferase assay; format: functional, organism-based
Method in brief: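 P. carinii from immunosuppressed rat lungs (methylprednisolone 20 mg/kg s.c. weekly) was cryopreserved. It was exposed to compounds diluted in RPMI 1640 at 36 °C, 5% CO2, for 24, 48 and 72 h. ATP was measured by luciferin-luciferase luminescence after background subtraction. Triplicate wells of duplicate assays were averaged. % ATP reduction was calculated against media control, and IC50 came from linear regression.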

A549 = test: Cytotoxicity against human A549 cells assessed as decrease in cell viability after 24 to 72 hrs by ATP-based luciferin-luciferase assay
Method in brief: (§1)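 A549 cells in DMEM and L2 cells in F12, each with 10% fetal calf serum, 1% MEM vitamins and 1% NEAA, were plated at 2 × 10^5/ml and grown to confluence. They were exposed first to 100 µg/ml, then to 100, 10, 1 and 0.1 µg/ml, for 24, 48 and 72 h in duplicate wells. Cells were lysed with 0.1 M NaOH and ATP was read by luciferin-luciferase luminescence. IC50 came from linear regression of % ATP reduction.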

[2] = Cytotoxicity against rat L2 cells assessed as decrease in cell viability after 24 to 72 hrs by ATP-based luciferin-luciferase assay; method in brief: as §1
Pneumocystis carinii [3] = test: Antipneumocystis activity against Pneumocystis carinii at 100 ug/ml after 24 to 72 hrs by ATP-based luciferin-luciferase assay; format: functional, organism-based
Method in brief: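 Single high-dose screen at 100 µg/ml against rat-derived, cryopreserved P. carinii in RPMI 1640 at 36 °C, 5% CO2, read at 24, 48 and 72 h. ATP was measured by luminescence after background subtraction, with triplicate wells of duplicate assays averaged. % ATP reduction was calculated relative to media control. Controls were media, DMSO vehicle, ampicillin 10 µg/ml and pentamidine isethionate 1 µg/ml.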

[4] = target: Luciferin 4-monooxygenase (Photinus pyralis) (UniProt P08659); test: Effect on luciferin/firefly luciferase reaction assessed as quench effect at 100 ug/ml
Luciferin 4-monooxygenase (Photinus pyralis), sequence (P08659 whole entry): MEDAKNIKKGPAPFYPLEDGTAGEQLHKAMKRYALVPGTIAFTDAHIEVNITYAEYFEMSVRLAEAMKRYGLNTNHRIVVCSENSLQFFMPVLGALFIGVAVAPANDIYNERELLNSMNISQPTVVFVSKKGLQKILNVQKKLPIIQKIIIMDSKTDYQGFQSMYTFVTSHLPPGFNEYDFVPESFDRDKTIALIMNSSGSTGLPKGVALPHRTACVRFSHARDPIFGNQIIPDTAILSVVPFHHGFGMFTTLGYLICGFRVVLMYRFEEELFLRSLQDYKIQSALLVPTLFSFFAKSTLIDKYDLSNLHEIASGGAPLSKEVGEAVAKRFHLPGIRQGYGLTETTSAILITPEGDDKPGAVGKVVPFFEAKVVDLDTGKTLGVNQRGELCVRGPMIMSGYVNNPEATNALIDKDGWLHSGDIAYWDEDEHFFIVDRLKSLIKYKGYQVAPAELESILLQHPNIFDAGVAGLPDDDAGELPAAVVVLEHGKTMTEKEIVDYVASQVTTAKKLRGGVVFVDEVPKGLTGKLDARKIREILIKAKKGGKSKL

SMILES	IC50 (Pneumocystis carinii [1])	Activity (Pneumocystis carinii [3])	Activity [4]	IC50 (A549)	IC50 [2]
Cc1cc(C(=N)N)cc(C)c1OCCCCCOc1c(C)cc(C(=N)N)cc1C	< 0.213 µM	Active	inactive	32.2 µM	19 µM
Cc1cc(C(=N)N)cc(C)c1OCCN(CCOc1c(C)cc(C(=N)N)cc1C)S(=O)(=O)c1ccccc1	1.52 µM	Active	inactive	> 100 µM	> 100 µM
CCCNC(=N)c1ccc(CN2CCN(Cc3ccc(C(=N)NCCC)cc3)CC2)cc1	1.69 µM	Active	inactive	> 100 µM	> 100 µM
N=C(N)c1ccc(NCCOCCNc2ccc(C(=N)N)cc2N)c(N)c1	< 0.175 µM	Active	15%	> 100 µM	> 100 µM
N=C(N)c1ccc(NC(=O)COCC(=O)Nc2ccc(C(=N)N)cc2)cc1	0.146 µM	Active	inactive	> 100 µM	> 100 µM
Cc1cc(C(=N)N)cc(C)c1OCCOCCOc1c(C)cc(C(=N)N)cc1C	0.175 µM	Active	inactive	75.8 µM	16.7 µM
N=C(N)c1ccc(NC(=O)CSCC(=O)Nc2ccc(C(=N)N)cc2)cc1	0.568 µM	Active	inactive	> 100 µM	> 100 µM
C/N=C(\NC)c1ccc(CN2CCN(Cc3ccc(/C(=N/C)NC)cc3)CC2)cc1		inactive			
CN(C(=O)CCCC(=O)N(C)c1ccc(C(=N)N)cc1)c1ccc(C(=N)N)cc1	0.303 µM	Active	inactive	> 100 µM	> 100 µM
N=C(N)c1ccc(SCCOCCSc2ccc(C(=N)N)cc2)cc1	< 0.223 µM	Active	inactive	50.9 µM	26.4 µM
CCN(CCOc1ccc(C(=N)N)cc1)CCOc1ccc(C(=N)N)cc1	< 0.209 µM	Active	inactive	> 100 µM	> 100 µM
N=C(N)c1ccc(OCCCCCOc2ccc(C(=N)N)cc2)cc1 [PENTAMIDINE]					33.8 µM

More lines, in order of falling IC50 (Pneumocystis carinii [1]), values ahead:

IC50 (Pneumocystis carinii [1])	Activity (Pneumocystis carinii [3])	Activity [4]	SMILES	IC50 (A549)	IC50 [2]
0.109 µM	Active	inactive	N=C(N)c1ccc(CN2CCN(Cc3ccc(C(=N)N)cc3)CC2)cc1	> 100 µM	> 100 µM
0.083 µM	Active	inactive	CCCCNC(=N)c1ccc(CN2CCN(Cc3ccc(C(=N)NCCCC)cc3)CC2)cc1	> 100 µM	> 100 µM
0.076 µM	Active	inactive	CN(C(=O)CCC(=O)N(C)c1ccc(C(=N)N)cc1)c1ccc(C(=N)N)cc1	> 100 µM	> 100 µM
0.062 µM	Active	inactive	N=C(N)c1ccc(NCCOCCNc2ccc(C(=N)N)cc2[N+](=O)[O-])c([N+](=O)[O-])c1	> 100 µM	> 100 µM
0.041 µM	Active	inactive	CCCCCNC(=N)c1ccc(CN2CCN(Cc3ccc(C(=N)NCCCCC)cc3)CC2)cc1	> 100 µM	> 100 µM
0.036 µM	Active	inactive	COc1cc(C(=N)N)cc(Br)c1OCCCCCOc1c(Br)cc(C(=N)N)cc1OC	26.3 µM	29.5 µM
0.014 µM	Active	inactive	N=C(N)c1ccc(OCCOCCOc2ccc(C(=N)N)cc2[N+](=O)[O-])c([N+](=O)[O-])c1	> 100 µM	176 µM
0.012 µM	Active	inactive	CN(C(=O)CCCCC(=O)N(C)c1ccc(C(=N)N)cc1)c1ccc(C(=N)N)cc1	> 100 µM	> 100 µM
0.011 µM	Active	inactive	N=C(N)c1ccc(OCCOCCOc2ccc(C(=N)N)cc2N)c(N)c1	> 100 µM	> 100 µM
0.01 µM	Active	inactive	c1cc(C2=NCCN2)ccc1SCCOCCSc1ccc(C2=NCCN2)cc1	30.6 µM	> 100 µM
